The values that follow come from ChEMBL document CHEMBL1142153, “Pharmacokinetics and disposition of CS-023 (RO4908463), a novel parenteral carbapenem, in animals” (Antimicrob Agents Chemother, 2007).

SMILES strings stand for the structures.

For data set [1], the system named is Macaca fascicularis. As to the kind of experiment: AUC (0-inf) in monkey assessed as radioactivity at 10 mg/kg, iv. The following applies: cynomolgus monkey, in vivo.
Data set [2] concerns Rattus norvegicus. The experiment in a line: AUC (0-inf) in rat assessed as radioactivity at 10 mg/kg, iv. Format: ADME, organism-based, Plasma. Also on record: time infinity, dose 10 mg/kg, route intravenous. The following applies: in vivo. A digest of the protocol:
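[14C]CS-023 with unlabeled drug in saline, 10 mg/kg single i.v. bolus (rats via tail vein, 4.58 MBq/kg; monkeys via cephalic vein, 3 MBq/kg). Blood drawn with heparin (rat jugular, monkey femoral vein) at set times. Plasma centrifuged at 4°C, and total radioactivity counted by liquid scintillation with tissue solubilizer. Quantitation limit was twice background.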

In data set [3] the test system is Rattus norvegicus. As to the kind of experiment: Urinary excretion ratio in rat assessed as radioactivity at 10 mg/kg, iv after 7 days. Format: ADME, organism-based, Urine. Also on record: dose 10 mg/kg, route intravenous. The following applies: in vivo, 168 h. The method in brief:
(§1)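 Rats were dosed i.v. via the tail vein with [14C]CS-023 at 10 mg/kg (4.58 MBq/kg) in saline, then kept in individual metabolic cages for separate urine and feces collection over 7 days. Samples up to 24 h were collected at around 4°C into 0.5 M MOPS pH 6.0, and feces were homogenized. Radioactivity was measured by liquid scintillation counting. Parent drug and metabolite were apportioned by silica TLC (3% NaCl:acetonitrile 2:1) with imaging-plate analysis. n=4.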

Data set [4] deals with Rattus norvegicus. As to the kind of experiment: Biliary excretion in bile duct cannulated rat assessed as radioactivity at 10 mg/kg, iv after 48 h. It is filed as ADME, organism-based. Also on record: dose 10 mg/kg, route intravenous. The following applies: in vivo. The method in brief: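 Rats had bile-duct cannulation by laparotomy under diethyl ether and were housed in Bollman cages. They were then dosed i.v. with [14C]CS-023 at 10 mg/kg in saline. Bile was collected on ice over set intervals, and radioactivity was measured by liquid scintillation counting.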

In data set [5] the test system is Macaca fascicularis. The experiment in a line: Fecal excretion ratio in monkey assessed as radioactivity at 10 mg/kg, iv after 7 days. The following applies: cynomolgus monkey, in vivo, 168 h.
Data set [6] relates to Macaca fascicularis. The experiment in a line: Urinary excretion ratio in monkey assessed as radioactivity at 10 mg/kg, iv after 7 days. The following applies: cynomolgus monkey, in vivo, 168 h.
In data set [7] the test system is Rattus norvegicus. As to the kind of experiment: Fecal excretion ratio in rat assessed as radioactivity at 10 mg/kg, iv after 7 days. It is filed as ADME, organism-based. Also noted: dose 10 mg/kg, route intravenous. The following applies: in vivo, 168 h. A digest of the protocol:
as §1

In the case of `C[C@@H](O)[C@H]1C(=O)N2[C@@H]1[C@@H](C)C(S[C@H]1C[C@@H](C(=O)N3CC[C@H](NC(=O)CNC(=N)N)C3)N(C)C1)=[14C]2C(=O)O`, the area under the curve (AUC) with Macaca fascicularis [1] was 87400 ng·h/mL; with Rattus norvegicus [2], 26800 ng·h/mL. The Activity with Rattus norvegicus [3] came out at 87.1%; with Rattus norvegicus [4] it was 0.54%; with Macaca fascicularis [5], 7.5%; in the data set with Macaca fascicularis [6] it was 88%; in the data set on Rattus norvegicus [7] it was 12.5%.
